Screening data as filed in PubChem.
beta cell repl – inducers of beta-cell replication in MIN6 cells; actives 0.29% (n = 330,000); MIN6 cells proliferation, ATPlite luminescence, 48 h; cells starved in 0.2% serum; 100% = growth in 10% serum; AID 2380; proliferation, % at 10 µM;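 active = compounds whose signal lies at least 3.5 SD above the mean of all wells on their plate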
FLuc inh counter – inhibits firefly luciferase, flagging false hits in luciferase inhibition screens. ATPLite firefly luciferase biochemical luminescence, 10 min. P08659. actives 1.5% (n = 200,000). inhibition, % at 10 µM;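 active = inhibition above about 50% when tested at 10 µM, limit read from the data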
Target sequence (P08659 whole entry, looked up): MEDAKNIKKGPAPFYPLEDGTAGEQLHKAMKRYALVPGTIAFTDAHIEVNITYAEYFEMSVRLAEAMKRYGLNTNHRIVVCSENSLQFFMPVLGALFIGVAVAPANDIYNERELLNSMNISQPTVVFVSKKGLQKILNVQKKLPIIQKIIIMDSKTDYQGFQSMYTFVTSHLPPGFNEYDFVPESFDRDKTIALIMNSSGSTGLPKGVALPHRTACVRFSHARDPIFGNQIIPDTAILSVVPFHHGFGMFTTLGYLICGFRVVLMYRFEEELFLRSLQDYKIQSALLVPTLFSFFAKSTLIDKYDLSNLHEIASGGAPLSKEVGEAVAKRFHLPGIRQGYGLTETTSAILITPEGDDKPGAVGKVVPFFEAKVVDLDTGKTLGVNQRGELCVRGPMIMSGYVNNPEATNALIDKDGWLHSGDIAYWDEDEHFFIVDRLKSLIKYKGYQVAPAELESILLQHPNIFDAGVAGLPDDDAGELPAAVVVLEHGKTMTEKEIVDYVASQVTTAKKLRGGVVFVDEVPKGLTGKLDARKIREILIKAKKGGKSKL
hiPSC survival – increases survival of single human iPS cells. hiPSC single-cell survival, ATPlite luminescence; 100% = ROCK inhibitor wells, 0% = DMSO. actives 0.044% (n = 360,000). survival enhancement, % at 20 µM; in the data active = survival enhancement above about 18%;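 note: cells exposed to compounds for 16 hours before the ATP read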
FLuc act counter – firefly luciferase counter-screen for stimulation assays; ATPlite luciferase biochemical, luminescence, 10 min; 0 = ATP-free wells, 1 = DMSO control; activation factor at 10 µM; 200,000 tested, under 10 active; AID 1027;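 active = luciferase activation factor, scaled between plate controls, of at least 2 with compound at 10 µM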
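System: luciferase plus luciferin reagent, cell-free; medium: PBS as buffer for the ATP substrate; dosing: test compounds dosed from 2 mM stocks in 100% DMSO; timing: 10 min post-reagent at room temperature; measured by: luminescence measurement of luciferase light output; evaluation: luciferase activation, seen as luminescence increase over controls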
TRAIL sens C8 – caspase-8 TRAIL sensitization | actives 1% (n = 360,000) | NB7+C8 cells + TRAIL, ATPlite viability luminescence | inhibition (viability loss, TRAIL sensitization), % at 10 µM;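 active = compounds causing at least 50% loss of cell viability in the single-dose screen, relative to plate controls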
PPC-1+TRAIL kill – compounds killing PPC-1 cancer cells with TRAIL present (potentiator screen, no TRAIL-free arm); PPC-1 cells + TRAIL, ATPLite viability luminescence; cell killing (% activity), % at 4 µM or 5 µM; actives 0.41% (n = 220,000);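 active = cell killing above 50% in the first pass at 4 µM, then a duplicate retest at 5 µM averaging 50% or more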
Of the large screens only hits and unclear results are named; the others gave an inactive call. In the library only some 1.8% were active in any assay of this set; here they are far more common.

O=C(N/N=C/c1ccccn1)c1ccccc1	FLuc inh counter 55.9
COc1ccc(OCC(=O)Nc2nc3ccccc3[nH]2)cc1	FLuc inh counter 68
CC(C)NC(=O)c1cc2c(s1)CCCC2	none
COc1ccc2c(c1)O/C(=C\c1sccc1C)C2=O	FLuc inh counter 86
CCC1Oc2ccccc2N(CC(=O)NCCCN2CCN(c3ccc(OC)cc3)CC2)C1=O (centres undefined)	none (no result: FLuc inh counter, FLuc act counter, PPC-1+TRAIL kill)
Cc1ccsc1C(=O)Nc1nc2ccccc2[nH]1	TRAIL sens C8 60 (no result: FLuc inh counter, FLuc act counter)
CC(NC1=CC(=O)c2cccnc2C1=O)C(O)c1ccccc1 (centres undefined)	TRAIL sens C8 83 (no result: beta cell repl, FLuc inh counter, FLuc act counter, PPC-1+TRAIL kill)
COc1cccc(-c2nc(CCl)cs2)c1	none
COc1ccc2cc(-c3cc(C(=O)OCC(=O)Nc4c(C)n(C)n(-c5ccccc5)c4=O)c4ccccc4n3)ccc2c1	FLuc inh counter 94, TRAIL sens C8 97, PPC-1+TRAIL kill 92 (no result: beta cell repl)
Cc1cc(/C=N/n2c(COc3ccccc3)nc3ccccc3c2=O)c(O)c([N+](=O)[O-])c1	TRAIL sens C8 51.1
Cc1ccc(Nc2nc(N)nc(CCl)n2)cc1	TRAIL sens C8 93 (no result: FLuc inh counter, FLuc act counter)
COc1ccc(/C=C/C(=O)c2cc3c(cc2N)OCO3)cc1	FLuc inh counter 79.0
CC(C)Cn1c(CCC(N)=O)nnc1SC(C)C(=O)Nc1ccc2c(c1)OCO2 (centres undefined)	none (no result: FLuc inh counter, FLuc act counter, PPC-1+TRAIL kill)
Cc1ccc(-n2c(C)cc(C(=O)COC(=O)c3ccc[nH]c3=O)c2C)cc1C	FLuc inh counter 64.8
CCOC(=O)N1CCN(C(=O)c2ccc(Cn3c(=S)[nH]c4ccc(Br)cc4c3=O)cc2)CC1	TRAIL sens C8 53 (no result: FLuc inh counter, FLuc act counter, PPC-1+TRAIL kill)
CN(C)c1nc(Nc2ccccc2)nc(N(C)C)n1	none
COc1ccc(NC(=O)COc2ccccc2C(=O)NCC(c2ccccc2)N(C)C)cc1Cl (centres undefined)	none (no result: FLuc inh counter, FLuc act counter, PPC-1+TRAIL kill)
O=C1C=C(Nc2ccccc2)c2ccccc2C1=O	none
COc1ccc(Cl)cc1C(=O)Nc1nc2ccccc2[nH]1	TRAIL sens C8 81 (no result: FLuc inh counter, FLuc act counter, PPC-1+TRAIL kill)
N=c1n(CCN2CCOCC2)c2ccccc2n1CC(=O)c1ccc(Cl)c(Cl)c1	none
CCCn1c(C)cc(C(=O)COC(=O)c2ccc[nH]c2=O)c1C	FLuc inh counter 65.3, TRAIL sens C8 54.2
Cc1ccc(C)c(Nc2nc3ccccc3n3cnnc23)c1	none (no result: FLuc inh counter, FLuc act counter, PPC-1+TRAIL kill)
O=C(Nc1ccon1)c1cc2c(s1)CCCC2	FLuc inh counter 70
CC(=O)N1CCN(c2ccccc2NC(=O)COc2ccccc2C)CC1	none
Cc1ccc2nc3ccc(N4CCCC4)nn3c(=O)c2c1	none
O=C(N/N=C1\CCCc2ccccc21)c1ccc([N+](=O)[O-])cc1	FLuc inh counter 61
CC(C)N1C(=O)N(c2cccc(Cl)c2)C(C)(O)CC1(C)C (centres undefined)	none (no result: FLuc inh counter, FLuc act counter, PPC-1+TRAIL kill)
COc1ccccc1NC(=O)C(C)OC(=O)c1nc2nc(C)cc(C)n2n1 (centres undefined)	none (no result: FLuc inh counter, FLuc act counter, PPC-1+TRAIL kill)
N#Cc1c(C(F)(F)F)cc(=O)[nH]c1SCC(=O)O	none
O=C1C(Nc2ccccc2)=C/C(=N/S(=O)(=O)c2cccs2)c2ccccc21	TRAIL sens C8 97 (no result: beta cell repl)
COc1cc2c(cc1OC)C(c1ccc(-c3ccccc3Cl)o1)=NCC2	FLuc inh counter 61.5
COc1ccc(O)c(C(=O)CC(=O)c2ccncc2)c1	none (no result: beta cell repl, FLuc inh counter, FLuc act counter, PPC-1+TRAIL kill)
CC(C)c1ccc2oc(-c3ccc(NC(=O)c4ncn[nH]4)cc3)nc2c1	none
Nc1nc(CCl)nc(Nc2ccccc2)n1	none
Cc1cc(C(=O)COC(=O)c2ccc[nH]c2=O)c(C)n1-c1ccccc1F	TRAIL sens C8 58.6 (no result: FLuc inh counter, FLuc act counter)
Cc1ccn2c(CNCC3COCCO3)c(C(=O)N3CCCCCC3)nc2c1 (centres undefined)	none (no result: FLuc inh counter, FLuc act counter, PPC-1+TRAIL kill)
CCOc1ccc(C(=O)NC(Cc2ccccc2)C(=O)OC)cc1 (centres undefined)	FLuc inh counter 53.3
Cc1cccc(N/C=C/C(=O)c2cccs2)c1C	FLuc inh counter 92, TRAIL sens C8 79, PPC-1+TRAIL kill 59
CSc1ccc(/C=C/C(=O)c2ccc(O)cc2)cc1	FLuc inh counter 70
CC(C)(C)c1ccc(NC(=O)C2CCCN(c3cnccn3)C2)cc1 (centres undefined)	none (no result: FLuc inh counter, FLuc act counter, PPC-1+TRAIL kill)
CN(NC(=O)C(C)(C)C)c1nc(-c2ccccc2)nnc1C(F)(F)F	TRAIL sens C8 56
Cn1c2c(c3ccccc31)CCN(CCCCN1CCN(c3ccccc3)CC1)C2=O	none (no result: beta cell repl, FLuc inh counter, FLuc act counter, PPC-1+TRAIL kill)
